Key:
[1] = biological target: T1, Amine oxidase [flavin-containing] B (Homo sapiens, UniProt P27338)
T1 sequence (P27338 whole entry): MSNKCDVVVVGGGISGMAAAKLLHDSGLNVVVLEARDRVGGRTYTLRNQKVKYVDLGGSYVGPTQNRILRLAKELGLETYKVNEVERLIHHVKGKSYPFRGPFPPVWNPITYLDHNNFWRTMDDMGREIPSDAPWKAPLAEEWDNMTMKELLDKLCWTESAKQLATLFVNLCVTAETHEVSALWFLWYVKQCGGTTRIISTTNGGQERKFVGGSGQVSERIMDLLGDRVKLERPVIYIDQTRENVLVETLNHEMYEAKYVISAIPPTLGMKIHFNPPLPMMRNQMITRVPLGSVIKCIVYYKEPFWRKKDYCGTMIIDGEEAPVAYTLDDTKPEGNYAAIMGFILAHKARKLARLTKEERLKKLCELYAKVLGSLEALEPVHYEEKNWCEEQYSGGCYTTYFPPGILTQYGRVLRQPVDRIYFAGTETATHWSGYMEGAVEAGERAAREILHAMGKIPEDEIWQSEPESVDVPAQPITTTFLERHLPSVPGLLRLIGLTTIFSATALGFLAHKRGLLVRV

[2] = biological target: T2, Amine oxidase [flavin-containing] A (Homo sapiens, UniProt P21397); test: Inhibition of human MAOA by fluorimetry
T2 sequence (P21397 whole entry): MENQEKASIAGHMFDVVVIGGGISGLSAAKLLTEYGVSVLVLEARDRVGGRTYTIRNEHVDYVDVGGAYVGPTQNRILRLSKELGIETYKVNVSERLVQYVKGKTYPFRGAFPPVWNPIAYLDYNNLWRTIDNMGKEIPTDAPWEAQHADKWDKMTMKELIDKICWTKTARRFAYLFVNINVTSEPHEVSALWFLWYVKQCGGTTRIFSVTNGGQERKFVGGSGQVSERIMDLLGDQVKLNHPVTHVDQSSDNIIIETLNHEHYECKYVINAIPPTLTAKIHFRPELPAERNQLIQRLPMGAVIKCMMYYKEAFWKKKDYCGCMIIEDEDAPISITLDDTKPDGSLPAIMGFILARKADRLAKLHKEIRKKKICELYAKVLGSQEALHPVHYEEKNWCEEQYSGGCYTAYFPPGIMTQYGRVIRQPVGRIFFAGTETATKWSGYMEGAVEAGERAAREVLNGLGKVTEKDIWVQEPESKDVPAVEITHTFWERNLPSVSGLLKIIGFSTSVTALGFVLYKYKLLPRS

Homo sapiens = organism: Homo sapiens; test: Selectivity index, ratio of IC50 for human recombinant MAOA to IC50 for human recombinant MAOB
[3] = biological target: T1, Amine oxidase [flavin-containing] B; test: Inhibition of human MAOB at 100 uM by fluorimetry
In short: (§1)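 Recombinant human MAO-A or MAO-B, each at an amount set to oxidize 165 pmol p-tyramine/min, preincubated 15 min at 37 °C with compound in 0.05 M sodium phosphate pH 7.4. Reaction started with final 200 µM Amplex Red, 1 U/mL HRP and 1 mM p-tyramine. Resorufin fluorescence (ex 545, em 590 nm) read over 15 min at 37 °C; enzyme-free background subtracted.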

[4] = biological target: T2, Amine oxidase [flavin-containing] A; test: Inhibition of human MAOA at 100 uM by fluorimetry
In short: as §1

[5] = biological target: T1, Amine oxidase [flavin-containing] B; test: Inhibition of human MAOB at 1 uM by fluorimetry
[6] = biological target: T2, Amine oxidase [flavin-containing] A; test: Inhibition of human MAOA at 100 nM
[7] = biological target: T2, Amine oxidase [flavin-containing] A; test: Reversible inhibition of human MAOA at 100 uM by centrifugation-ultrafiltration method
In short: (§2)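 Reversibility test: hMAO-A or hMAO-B with compound was ultrafiltered on a 30 kDa membrane. Retained enzyme was resuspended in sodium phosphate buffer at 4 °C and recentrifuged, three centrifugations in all. An aliquot was then assayed fluorimetrically with p-tyramine/Amplex Red. Percent inhibition was computed for washed and unwashed samples against vehicle controls; n = 5.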

[8] = biological target: T1, Amine oxidase [flavin-containing] B; test: Inhibition of human MAOB at 5 uM
[9] = biological target: T2, Amine oxidase [flavin-containing] A; test: Inhibition of human MAOA at 500 nM
In short: as §2

[10] = biological target: T1, Amine oxidase [flavin-containing] B; test: Inhibition of human MAOB at 5 nM by centrifugation-ultrafiltration method
In short: as §2

[11] = biological target: T2, Amine oxidase [flavin-containing] A; test: Reversible inhibition of human MAOA at 500 nM by centrifugation-ultrafiltration method
In short: as §2

| SMILES | IC50 [1] [µM] | IC50 [2] [µM] | Ratio IC50 (Homo sapiens) | also measured |
| --- | --- | --- | --- | --- |
| COc1cccc(-c2csc(NN=C3CCCCCC3)n2)c1 | 0.0295 | 1.78 | 60 | – |
| COc1cccc(-c2csc(N/N=C/c3ccco3)n2)c1 | 6.78 | 0.343 | 0.051 | – |
| COc1cccc(-c2csc(N/N=C/c3c[nH]c4ccccc34)n2)c1 | 0.8 | 0.414 | 0.52 | – |
| COc1cccc(-c2csc(N/N=C(\C)c3ccncc3)n2)c1 | 0.116 | 3.71 | 32 | – |
| CCC/C(C)=N/Nc1nc(-c2cccc(OC)c2)cs1 | 0.871 | 1.31 | 1.5 | – |
| COc1cccc(-c2csc(N/N=C/c3cccs3)n2)c1 | 0.494 | 0.458 | 0.93 | – |
| COc1cccc(-c2csc(N/N=C(\C)c3cccc4ccccc34)n2)c1 | – | – | – | inhibition (INH) ([3]; 100 µM): Not Active; inhibition at 100 µM [4]: 40% |
| CCCCCC/C(C)=N/Nc1nc(-c2cccc(OC)c2)cs1 | – | 1.38 | – | inhibition at 100 µM [3]: 40% |
| COc1cccc(-c2csc(N/N=C(\C)c3ccccn3)n2)c1 | – | – | – | inhibition at 100 µM [3]: 40%; inhibition at 100 µM [4]: 40% |
| COc1cccc(-c2csc(N/N=C(\C)c3cccs3)n2)c1 | 0.551 | 0.636 | 1.15 | – |
| COc1cccc(-c2csc(N/N=C3\CCC(C)C3)n2)c1 (configuration not stated) | 0.231 | 1.45 | 6.3 | – |
| CCCCC/C(C)=N/Nc1nc(-c2cccc(OC)c2)cs1 | 6.72 | 1.15 | 0.17 | – |
| COc1cccc(-c2csc(N/N=C/c3cccc4ccccc34)n2)c1 | – | 3.64 | – | inhibition at 100 µM [3]: 40% |
| COc1cccc(-c2csc(NN=C3CCCC3)n2)c1 | 1.06 | 0.592 | 0.56 | – |
| O=C(NCCN1CCOCC1)c1ccc(Cl)cc1 [MOCLOBEMIDE] | – | – | – | IC50 [5]: Not Active |
| COc1cccc(-c2csc(N/N=C/c3cccnc3)n2)c1 | 2.91 | 0.538 | 0.18 | – |
| COc1cccc(-c2csc(N/N=C3\CCCC(C)C3)n2)c1 (configuration not stated) | 0.0727 | 0.679 | 9.3 | – |
| COc1cccc(-c2csc(NN=C(C)C)n2)c1 | 5.07 | 4.43 | 0.87 | – |
| COc1cccc(-c2csc(N/N=C3\CCCC3C)n2)c1 (configuration not stated) | 0.0266 | 0.836 | 31 | – |
| COc1cccc(-c2csc(N/N=C3\CCCCC3C)n2)c1 (configuration not stated) | 0.0122 | 0.737 | 60 | – |
| COc1cccc(-c2csc(N/N=C/c3ccncc3)n2)c1 | 1.14 | 0.698 | 0.61 | – |
| O=C1Nc2ccccc2C1=O [ISATIN] | – | – | – | inhibition at 0.1 µM [6]: 40.3%; inhibition at 100 µM [4]: 40%; inhibition at 100 µM [7]: 12.1% |
| COc1cccc(-c2csc(NN=C3CCC(C)CC3)n2)c1 (configuration not stated) | 0.0355 | 0.749 | 21 | – |
| COc1cccc(-c2csc(N/N=C(\C)c3cccnc3)n2)c1 | 0.00381 | 0.455 | 119 | inhibition at 5 µM [8]: 63.7%; inhibition at 0.5 µM [9]: 59.1%; inhibition at 0.005 µM [10]: 67.2%; inhibition at 0.5 µM [11]: 65.1% |
| COc1cccc(-c2csc(N/N=C(\C)c3cc4ccccc4oc3=O)n2)c1 | 6.97 | 5.56 | 0.8 | – |
| CCC(CC)=NNc1nc(-c2cccc(OC)c2)cs1 | 0.772 | 0.824 | 1.1 | – |
| COc1cccc(-c2csc(NN=C3CCCCC3)n2)c1 | 0.0319 | 1.91 | 60 | – |
| COc1cccc(-c2csc(N/N=C(\C)c3ccco3)n2)c1 | 1.68 | 0.333 | 0.2 | – |

Reference: ChEMBL document CHEMBL1212838, “Investigations on the 2-thiazolylhydrazyne scaffold: synthesis and molecular modeling of selective human monoamine oxidase inhibitors” (Bioorg Med Chem, 2010)
